Laboratory results: ChEMBL document CHEMBL1124127, “Central dopaminergic and 5-hydroxytryptaminergic effects of C3-methylated derivatives of 8-hydroxy-2-(di-n-propylamino)tetralin” (J Med Chem, 1988)

Tests used:
[1] = molecular target: T1, 5-hydroxytryptamine receptor 1A (Rattus norvegicus, UniProt P19327); experiment: Inhibitory activity tested in vitro at 5-hydroxytryptamine 1A receptor binding site in rat
T1 sequence (P19327 whole entry): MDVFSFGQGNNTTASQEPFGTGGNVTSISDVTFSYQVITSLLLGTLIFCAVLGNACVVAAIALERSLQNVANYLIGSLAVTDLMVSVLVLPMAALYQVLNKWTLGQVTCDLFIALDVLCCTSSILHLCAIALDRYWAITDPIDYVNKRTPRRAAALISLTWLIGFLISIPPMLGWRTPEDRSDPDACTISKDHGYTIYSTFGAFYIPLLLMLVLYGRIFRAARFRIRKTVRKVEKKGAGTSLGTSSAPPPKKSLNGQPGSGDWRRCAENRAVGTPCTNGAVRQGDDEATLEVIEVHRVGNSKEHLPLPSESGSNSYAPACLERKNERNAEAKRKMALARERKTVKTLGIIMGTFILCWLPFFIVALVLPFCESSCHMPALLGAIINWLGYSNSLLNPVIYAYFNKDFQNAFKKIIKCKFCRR
Procedure, shortened: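 Competition binding used rat brain membranes washed in 50 mM Tris-HCl pH 7.4, preincubated 10 min at 37 °C to remove 5-HT, and used at 10 mg wet tissue/mL. Assay: 1 nM [3H]-8-OH-DPAT, 3 mM CaCl2, 100 µM pargyline, 15 min at 37 °C, then filtration on PEI-treated filters. Nonspecific binding was set with 10 µM 5-HT. IC50 came from four-parameter logistic regression, mean ± SEM of N experiments.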

Rattus norvegicus [2] = experiment: Effect on in vivo accumulation of DOPA was measured in rat corpus striatum at 59(Micromol/kg) dose; type: functional
Procedure, shortened: (§1)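 Rats not pretreated with reserpine received test drug (hydrochloride or hydrobromide salt) sc in the neck region 60 min before death. NSD 1015 decarboxylase inhibitor (100 mg/kg, i.e., 573 μmol/kg, ip) was given 30 min before decapitation. Brain was dissected on ice. Tissue was homogenized in 0.1 M perchloric acid with α-methyl-DOPA internal standard. Analytes were quantified by ion-pair reversed-phase HPLC-electrochemical detection. Values are means ± SEM, n = 3-7 per treated group.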

Rattus norvegicus [3] = experiment: Effect on in vivo accumulation of DOPA was measured in rat limbic system at 59(Micromol/kg) dose; type: functional; procedure, shortened: as §1
Rattus norvegicus [4] = experiment: Effect on in vivo accumulation of 5-HTP was measured in rat corpus striatum at 59(umol/kg) dose; type: functional; procedure, shortened: as §1
Rattus norvegicus [5] = experiment: Effect on in vivo accumulation of […] was measured in rat corpus striatum at 59(Micromol/kg) dose; type: functional; procedure, shortened: as §1
Rattus norvegicus [6] = experiment: Effect on in vivo accumulation of dopamine(DA) was measured in rat limbic system at 59(Micromol/kg) dose; type: functional
Procedure, shortened: (§2)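 Non-reserpinized rats got the test drug sc in the neck (5 mL/kg) 60 min before death, and NSD 1015 (573 µmol/kg ip) 30 min before death. After decapitation, the limbic system was dissected on ice, frozen and homogenized in 0.1 M perchloric acid with α-methyl-DOPA internal standard. DA was measured by ion-pair reversed-phase HPLC with electrochemical detection. Data are mean ± SEM (controls n=17-19, treated 3-7), analysed by ANOVA/Dunnett.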

Rattus norvegicus [7] = experiment: Effect on in vivo accumulation of 5-HTP was measured in rat limbic system at 59(Micromol/kg) dose; type: functional; procedure, shortened: as §1
Rattus norvegicus [8] = experiment: Effect on in vivo accumulation of DOPA was measured in rat corpus striatum at 5.9 (umol/kg) dose; type: functional; procedure, shortened: as §1
Rattus norvegicus [9] = experiment: Effect on in vivo accumulation of […] was measured in rat corpus striatum at 5.9 (umol/kg) dose; type: functional; procedure, shortened: as §1
Rattus norvegicus [10] = experiment: Effect on in vivo accumulation of 5-HTP was measured in rat limbic system at 5.9 (umol/kg) dose; type: functional; procedure, shortened: as §1
Rattus norvegicus [11] = experiment: Effect on in vivo accumulation of 5-HTP was measured in rat corpus striatum at 5.9(umol/kg) dose; type: functional; procedure, shortened: as §1
Rattus norvegicus [12] = experiment: Effect on in vivo accumulation of DOPA was measured in rat limbic system at 5.9 (umol/kg) dose; type: functional; procedure, shortened: as §1
Rattus norvegicus [13] = experiment: Effect on in vivo accumulation of dopamine(DA) was measured in rat limbic system at 5.9 (umol/kg) dose; type: functional; procedure, shortened: as §2
Rattus norvegicus [14] = experiment: Effect on in vivo accumulation of 5-HTP was measured in rat limbic system at 50(Micromol/kg) dose; type: functional; procedure, shortened: as §1
Rattus norvegicus [15] = experiment: Effect on in vivo accumulation of 5-HTP was measured in rat corpus striatum at 50(umol/kg) dose; type: functional; procedure, shortened: as §1
Rattus norvegicus [16] = experiment: Effect on in vivo accumulation of dopamine(DA) was measured in rat limbic system at 50(Micromol/kg) dose; type: functional; procedure, shortened: as §2
Rattus norvegicus [17] = experiment: Effect on in vivo accumulation of DOPA was measured in rat corpus striatum at 50(Micromol/kg) dose; type: functional; procedure, shortened: as §1
Rattus norvegicus [18] = experiment: Effect on in vivo accumulation of […] was measured in rat corpus striatum at 50(Micromol/kg) dose; type: functional; procedure, shortened: as §1
Rattus norvegicus [19] = experiment: Effect on in vivo accumulation of DOPA was measured in rat limbic system at 50(Micromol/kg) dose; type: functional; procedure, shortened: as §1
Rattus norvegicus [20] = experiment: Effect on in vivo accumulation of DOPA was measured in rat corpus striatum at 43(Micromol/kg) dose; type: functional; procedure, shortened: as §1
Rattus norvegicus [21] = experiment: Effect on in vivo accumulation of 5-HTP was measured in rat limbic system at 43(Micromol/kg) dose; type: functional; procedure, shortened: as §1
Rattus norvegicus [22] = experiment: Effect on in vivo accumulation of dopamine(DA) was measured in rat limbic system at 43(Micromol/kg) dose; type: functional; procedure, shortened: as §2
Rattus norvegicus [23] = experiment: Effect on in vivo accumulation of DOPA was measured in rat limbic system at 43(Micromol/kg) dose; type: functional; procedure, shortened: as §1
Rattus norvegicus [24] = experiment: Effect on in vivo accumulation of 5-HTP was measured in rat corpus striatum at 43(umol/kg) dose; type: functional; procedure, shortened: as §1
Rattus norvegicus [25] = experiment: Effect on in vivo accumulation of […] was measured in rat corpus striatum at 43(Micromol/kg) dose; type: functional; procedure, shortened: as §1

Q: `CCCN(CCC)[C@H]1Cc2c(O)cccc2C[C@H]1C` (stereo in doubt; (+)) was tested. Which IC50 [1] did it give?
A: 2420 nM

Q: With `CCCN(CCC)[C@H]1Cc2c(O)cccc2C[C@@H]1C` (stereo in doubt; (+)) as the molecule, how does the IC50 [1] read?
A: 60.5 nM

Q: For `CCCN[C@H]1Cc2c(O)cccc2C[C@@H]1C` (stereo in doubt; (+)-9), which Activity (Rattus norvegicus [2]) is on record?
A: 957 ng/g

Q: And the Activity (Rattus norvegicus [3])?
A: 426 ng/g

Q: What about the Activity (Rattus norvegicus [4]) of the same molecule?
A: <67.4 ng/g

Q: And the Activity (Rattus norvegicus [5])?
A: 4249 ng/g

Q: And the Activity (Rattus norvegicus [6])?
A: 1030 ng/g

Q: What about the Activity (Rattus norvegicus [7]) of the same molecule?
A: 125 ng/g

Q: Which Activity (Rattus norvegicus [8]) does the source give for `CCCN[C@H]1Cc2c(O)cccc2C[C@H]1C` (stereo in doubt; (+)-13) here?
A: 1013 ng/g

Q: And the Activity (Rattus norvegicus [9])?
A: 5924 ng/g

Q: What about the Activity (Rattus norvegicus [2]) of the same molecule?
A: <525 ng/g

Q: And the Activity (Rattus norvegicus [3])?
A: <271 ng/g

Q: And the Activity (Rattus norvegicus [10])?
A: 131 ng/g

Q: What about the Activity (Rattus norvegicus [11]) of the same molecule?
A: 104 ng/g

Q: And the Activity (Rattus norvegicus [4])?
A: 101 ng/g

Q: What about the Activity (Rattus norvegicus [5]) of the same molecule?
A: 5133 ng/g

Q: What about the Activity (Rattus norvegicus [6]) of the same molecule?
A: 1186 ng/g

Q: And the Activity (Rattus norvegicus [7])?
A: 140 ng/g

Q: And the Activity (Rattus norvegicus [12])?
A: 365 ng/g

Q: What about the Activity (Rattus norvegicus [13]) of the same molecule?
A: 1292 ng/g

Q: For `CCCN(CCC)[C@H]1Cc2c(O)cccc2C[C@H]1C` (stereo in doubt; (+)-15), which Activity (Rattus norvegicus [14]) is on record?
A: 197 ng/g

Q: And the Activity (Rattus norvegicus [15])?
A: 115 ng/g

Q: And the Activity (Rattus norvegicus [16])?
A: <609 ng/g

Q: What about the IC50 [1] of the same molecule?
A: 2420 nM

Q: And the Activity (Rattus norvegicus [17])?
A: 1157 ng/g

Q: And the Activity (Rattus norvegicus [18])?
A: <2758 ng/g

Q: And the Activity (Rattus norvegicus [19])?
A: <507 ng/g

Q: For `CCCN(CCC)[C@H]1Cc2c(O)cccc2C[C@H]1C` (stereo in doubt; (-)), which IC50 [1] is on record?
A: 486 nM

Q: `CCCN(CCC)[C@H]1Cc2c(O)cccc2C[C@@H]1C` (stereo in doubt; (-)) was tested. Which IC50 [1] did it give?
A: 1680 nM

Q: How did the Activity (Rattus norvegicus [2]) turn out when `CCCN[C@H]1Cc2c(O)cccc2C[C@@H]1C` (stereo in doubt; (-)-9) was run?
A: 978 ng/g

Q: And the Activity (Rattus norvegicus [3])?
A: <340 ng/g

Q: What about the Activity (Rattus norvegicus [4]) of the same molecule?
A: 105 ng/g

Q: What about the Activity (Rattus norvegicus [5]) of the same molecule?
A: 5588 ng/g

Q: And the Activity (Rattus norvegicus [6])?
A: 975 ng/g

Q: And the Activity (Rattus norvegicus [7])?
A: 169 ng/g

Q: How did the Activity (Rattus norvegicus [20]) turn out when `CCCN(CCC)[C@H]1Cc2c(O)cccc2C[C@@H]1C` (stereo in doubt; (-)-11) was run?
A: 1039 ng/g

Q: What about the IC50 [1] of the same molecule?
A: 1680 nM

Q: And the Activity (Rattus norvegicus [21])?
A: 136 ng/g

Q: What about the Activity (Rattus norvegicus [22]) of the same molecule?
A: <800 ng/g

Q: And the Activity (Rattus norvegicus [23])?
A: 381 ng/g

Q: What about the Activity (Rattus norvegicus [24]) of the same molecule?
A: 117 ng/g

Q: And the Activity (Rattus norvegicus [25])?
A: <4181 ng/g

Q: Which Activity (Rattus norvegicus [2]) does the source give for `CCCN[C@H]1Cc2c(O)cccc2C[C@H]1C` (stereo in doubt; (-)-13) here?
A: 932 ng/g

Q: And the Activity (Rattus norvegicus [3])?
A: 365 ng/g

Q: What about the Activity (Rattus norvegicus [4]) of the same molecule?
A: 103 ng/g

Q: And the Activity (Rattus norvegicus [5])?
A: 5365 ng/g

Q: And the Activity (Rattus norvegicus [6])?
A: 1148 ng/g

Q: What about the Activity (Rattus norvegicus [7]) of the same molecule?
A: 151 ng/g
